Source: ChEMBL document CHEMBL1157565, “Discovery of 1-[3-(4-bromo-2-methyl-2h-pyrazol-3-yl)-4-methoxyphenyl]-3-(2,4-difluorophenyl)urea (nelotanserin) and related 5-hydroxytryptamine2A inverse agonists for the treatment of insomnia” (J Med Chem, 2010)
Activity calls are given as the source filed them. No cut-off for these calls is given here.

What was measured:
[1] = molecular target: T1, 5-hydroxytryptamine receptor 2C (Homo sapiens, UniProt P28335); assay: Displacement of [3H]DOI from human recombinant 5HT2C receptor expressed in HEK293 cells by scintillation counting; type: cell-based; details: in the assay text read “[125I]DOI” for “[3H]DOI”
T1 sequence (P28335 whole entry): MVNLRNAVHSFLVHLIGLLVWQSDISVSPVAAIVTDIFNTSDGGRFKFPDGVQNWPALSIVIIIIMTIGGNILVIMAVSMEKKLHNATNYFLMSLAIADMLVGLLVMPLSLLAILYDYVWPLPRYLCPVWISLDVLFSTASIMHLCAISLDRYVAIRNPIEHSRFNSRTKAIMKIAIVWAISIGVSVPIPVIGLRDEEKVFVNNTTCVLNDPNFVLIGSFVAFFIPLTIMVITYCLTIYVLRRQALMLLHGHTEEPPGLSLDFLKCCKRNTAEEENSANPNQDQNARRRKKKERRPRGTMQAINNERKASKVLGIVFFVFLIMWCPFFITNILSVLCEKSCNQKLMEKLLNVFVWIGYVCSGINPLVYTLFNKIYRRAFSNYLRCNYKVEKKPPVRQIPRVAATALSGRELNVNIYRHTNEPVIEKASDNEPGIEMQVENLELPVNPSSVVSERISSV
How it was run: (§1)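 Crude membranes (5-25 μg protein) from HEK293 cells stably expressing human 5-HT2A or 5-HT2C. Radioligand [125I]DOI at 0.5 nM final; 10 μM cold DOI defines nonspecific binding. Buffer 20 mM HEPES pH 7.4, 10 mM MgCl2; 1 h at room temperature. Eight concentrations (1 pM–10 μM), each in triplicate. Vacuum filtration on GF/C, Tris wash, scintillation counting; pKi.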

[2] = molecular target: T2, 5-hydroxytryptamine receptor 2A (Homo sapiens, UniProt P28223); assay: Displacement of [125I]DOI from human recombinant 5HT2A receptor expressed in HEK293 cells by scintillation counting
T2 sequence (P28223 whole entry): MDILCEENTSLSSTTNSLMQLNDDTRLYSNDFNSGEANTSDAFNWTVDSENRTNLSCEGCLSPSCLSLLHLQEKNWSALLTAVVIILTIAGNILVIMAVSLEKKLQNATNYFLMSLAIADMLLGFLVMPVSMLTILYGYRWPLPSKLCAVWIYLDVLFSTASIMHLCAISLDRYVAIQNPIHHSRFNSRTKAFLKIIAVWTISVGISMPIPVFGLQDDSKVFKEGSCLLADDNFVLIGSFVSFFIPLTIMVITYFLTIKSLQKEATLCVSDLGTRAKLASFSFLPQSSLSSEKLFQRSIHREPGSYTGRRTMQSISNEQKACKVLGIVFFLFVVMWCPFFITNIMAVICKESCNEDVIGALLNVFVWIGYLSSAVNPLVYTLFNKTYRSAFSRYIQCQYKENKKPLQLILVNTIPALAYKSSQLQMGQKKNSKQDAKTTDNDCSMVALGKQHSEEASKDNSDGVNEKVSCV

[3] = molecular target: T2, 5-hydroxytryptamine receptor 2A; assay: Activity at human 5HT2A receptor expressed in HEK293 cells assessed as [3H]inositol phosphate production by scintillation counting; type: functional, cell-based; details: read-out: pIC50 (converted)
How it was run: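 HEK-293 cells transiently transfected with a mutated, constitutively active h5-HT2A receptor, labeled 18 h with […] [3H]myoinositol in serum- and myoinositol-free DMEM. Then 3 h at 37 °C in HBSS with LiCl (10 mM final), pargyline and compound. Lysis with ice-cold 0.1 M formic acid; total [3H]IP separated on AG1-X8 resin and counted by scintillation. Inverse-agonist pIC50.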

[4] = Tmax in Wistar rat at 1.5 mg/kg, po; type: ADME, organism-based; set-up: dose 1.5 mg/kg, route oral; details: in vivo
How it was run: (§2)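 Male Wistar rats, fasted overnight, single oral dose in 80% Tween-80/20% water. Jugular vein blood sampled serially over 24 h ([…]); sodium-heparin plasma stored at -70 °C, quantified by HPLC/MS/MS (LLOQ 1 ng/mL, ULOQ 2000 ng/mL). n = 2-3 animals; noncompartmental analysis; values as mean ± SD.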

Rattus norvegicus [5] = assay: Effect on behavioral activity in Wistar rat assessed as increase in non-rapid eye movement delta power at 1.4 mg/kg, po after 2 hrs; type: functional, organism-based; set-up: dose 1.4 mg/kg
How it was run: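 Male Wistar rats (300 ± 25 g) implanted for continuous EEG/EMG recording, 1 week recovery. Repeated-measures design: each rat received each treatment, including 80% Tween-80 vehicle, in random order by oral gavage. Non-REM sleep parameters scored hourly after dosing; at least five rats per compound.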

[6] = AUC (0 to infinity) in Wistar rat at 1.5 mg/kg, po; type: ADME, organism-based; set-up: time infinity, dose 1.5 mg/kg, route oral; details: plasma; how it was run: as §2
[7] = Cmax in Wistar rat at 1.5 mg/kg, po; type: ADME, organism-based; set-up: dose 1.5 mg/kg, route oral; details: in vivo; how it was run: as §2
Rattus norvegicus [8] = assay: Effect on behavioral activity in po dosed Sprague-Dawley rat assessed as reversal of DOI-induced inhibition of rearing behavior; type: functional
How it was run: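 Adult male Sprague-Dawley rats dosed orally with compound 45 min before DOI (0.3 mg/kg), which lowers rearing. Fifteen minutes later, rearing recorded in photocell-monitored locomotor activity cages. A dose-response curve for reversal of DOI-induced rearing decrease yields an ED50.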

[9] = Half life in Wistar rat at 1.5 mg/kg, po; type: ADME, organism-based; set-up: dose 1.5 mg/kg, route oral; details: in vivo; how it was run: as §2
[10] = molecular target: T2, 5-hydroxytryptamine receptor 2A; assay: Displacement of [3H]DOI from human recombinant 5HT2A receptor expressed in HEK293 cells by scintillation counting; type: cell-based; details: in the assay text read “[125I]DOI” for “[3H]DOI”; how it was run: as §1
[11] = molecular target: 5-hydroxytryptamine receptor 2A (Rattus norvegicus, UniProt P14842); assay: Displacement of [125I]DOI from rat recombinant 5HT2A receptor by scintillation counting
5-hydroxytryptamine receptor 2A (Rattus norvegicus, UniProt P14842), sequence (P14842 whole entry): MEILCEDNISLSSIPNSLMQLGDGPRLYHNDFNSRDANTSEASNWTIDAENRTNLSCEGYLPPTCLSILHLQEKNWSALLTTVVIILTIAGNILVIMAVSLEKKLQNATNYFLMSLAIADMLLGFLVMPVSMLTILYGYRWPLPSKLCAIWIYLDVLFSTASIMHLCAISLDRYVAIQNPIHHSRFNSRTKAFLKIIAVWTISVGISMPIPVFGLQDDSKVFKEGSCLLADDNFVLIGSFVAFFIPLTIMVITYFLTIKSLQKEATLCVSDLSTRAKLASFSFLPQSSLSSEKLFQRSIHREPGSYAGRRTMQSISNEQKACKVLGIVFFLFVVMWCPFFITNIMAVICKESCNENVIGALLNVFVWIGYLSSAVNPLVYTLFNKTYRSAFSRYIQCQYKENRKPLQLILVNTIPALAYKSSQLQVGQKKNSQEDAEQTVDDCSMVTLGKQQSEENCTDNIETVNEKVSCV

[12] = molecular target: T1, 5-hydroxytryptamine receptor 2C; assay: Displacement of [125I]DOI from human recombinant 5HT2C receptor expressed in HEK293 cells by scintillation counting

Row | SMILES | Ki [1] | Ki [2] | IC50 [3] | Ki [10] | Ki [12] | also measured
1 | Cn1ncc(Br)c1-c1cc(NC(=O)Nc2ccc(Cl)cc2)ccc1OCCc1ccccc1 | 794 nM | 6.31 nM | 50.1 nM |  |  | 
2 | COc1ccc(NC(=O)Nc2ccc(Cl)cc2)cc1-c1c(Cl)cnn1C | 10 nM |  | 0.501 nM | 0.158 nM |  | Tmax [4]: 6 h; Activity (Rattus norvegicus [5]): Active; AUC(0-inf) [6]: 478 ng·h/mL; Cmax [7]: 41 ng/mL; ED50 (Rattus norvegicus [8]): 0.7 mg/kg; half-life [9]: 5 h; Ki [11]: 2 nM
3 | COc1ccc(NC(=O)Nc2ccc(F)cc2)cc1-c1c(Br)cnn1C(C)C |  |  | 1 nM | 0.251 nM | 3.98 nM | 
4 | COc1ccc(NC(=O)Nc2ccc(Cl)cc2Cl)cc1-c1c(Br)cnn1C | 25.1 nM |  | 1.26 nM | 0.2 nM |  | 
5 | COc1ccc(NC(=O)Nc2cc(F)cc(F)c2)cc1-c1c(Br)cnn1C | 15.8 nM | 0.316 nM | 1.26 nM |  |  | 
6 | COc1ccc(NC(=O)Nc2ccc(F)c(F)c2)cc1-c1c(Cl)cnn1C | 25.1 nM |  | 0.501 nM | 0.251 nM |  | 
7 | COc1ccc(NC(=O)Nc2ccc(Cl)cc2C(F)(F)F)cc1-c1c(Br)cnn1C | 126 nM |  | 2.51 nM | 0.501 nM |  | 
8 | COc1ccc(NC(=O)Nc2ccc(F)cc2F)cc1-c1c(Cl)cnn1C |  | 0.631 nM | 1 nM |  | 316 nM | 
9 | COc1ccc(NC(=O)Nc2ccccc2F)cc1-c1c(Br)cnn1C |  |  |  | 1 nM | 398 nM | 
10 | COc1ccc(NC(=O)Nc2cc(C(F)(F)F)cc(C(F)(F)F)c2)cc1-c1c(Cl)cnn1C |  |  | 3.98 nM | 1 nM | 63.1 nM | 
11 | COc1ccc(NC(=O)Nc2ccc(Cl)c(C(F)(F)F)c2)cc1-c1c(Br)cnn1C |  | 0.316 nM | 0.794 nM |  | 3.16 nM | 
12 | CCOc1ccc(NC(=O)Nc2ccc(Cl)cc2)cc1-c1c(Br)cnn1C | 2 nM |  |  | 0.251 nM |  | 
13 | COc1ccc(NC(=O)Nc2ccc(C(F)(F)F)cc2)cc1-c1c(Br)cnn1C |  | 0.316 nM | 1.58 nM |  | 3.98 nM | 
14 | COc1ccc(NC(=O)Nc2cc(C(F)(F)F)cc(C(F)(F)F)c2)cc1-c1c(Br)cnn1C |  | 0.398 nM | 2 nM |  | 31.6 nM | 
15 | COc1ccc(NC(=O)Nc2ccc(F)c(F)c2)cc1-c1c(F)cnn1C |  |  | 2.51 nM | 1.26 nM | 398 nM | 
16 | Cn1ncc(Br)c1-c1cc(NC(=O)Nc2ccc(Cl)cc2)ccc1OCc1ccccc1 | 158 nM |  | 7.94 nM | 5.01 nM |  | 
17 | CC(C)Oc1ccc(NC(=O)Nc2ccc(Cl)cc2)cc1-c1c(Br)cnn1C | 10 nM | 0.316 nM | 1.58 nM |  |  | 
18 | COc1ccc(NC(=O)Nc2cccc(F)c2)cc1-c1c(Br)cnn1C |  | 0.316 nM | 0.794 nM |  | 39.8 nM | 
